In brackets after ≈: the same amount, converted by molar mass.
Legend:
[1] = tested on: M. tuberculosis H37Rv; assay: MIC against Mtb H37Rv, microplate alamar blue assay; type: cell-based, Mycobacterium tuberculosis; conditions: for MIC: Mycobacterium tuberculosis, H37RV
[2] = Microsomal stability, mouse liver microsomes; type: in vitro ADME
Outline: (§1)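 The test compound, taken from a 10 mM DMSO stock and diluted to 100 μM in DMSO, was added to mouse or human liver microsomes and preincubated at 37 °C for 5 min. The reaction was started with buffer/NADPH working solution (5 mM); samples without NADPH were the negative controls. Aliquots at 0 and 30 min were quenched with internal standard, centrifuged at 4 °C, and measured by LC-MS/MS.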

[3] = tested on: Vero cells
[4] = Metabolic stability in liver microsomes; type: in vitro ADME; conditions: mouse and human liver microsomes, without NADPH
Outline: as §1

[5] = Microsomal stability, human liver microsomes; type: in vitro ADME
Outline: as §1

[6] = In vivo pharmacokinetic profiles in male ICR mice; conditions: for AUC(0-t) / Cmax / Tmax / Vd / clearance / half-life / bioavailability: male, ICR, mouse, plasma; for bioavailability: oral
Outline: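 SPF male ICR mice (22–23 g), three per route. Oral 10 mg/kg (1.0 mg/mL in 0.5% carboxymethyl cellulose/0.5% Tween 80); i.v. 2 mg/kg (0.4 mg/mL in 20% HP-β-CD with 4 mol/L HCl). Plasma extracted 20:1 with acetonitrile containing internal standard; LC-MS/MS, C18, isocratic acetonitrile/water 80:20 with 0.1% formic acid. Non-compartmental parameters; F = (AUCp.o.×dosei.v.)/(AUCi.v.×dosep.o.).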

[7] = liver microsomes, previous reports ref 30; cited from earlier work
[8] = Mouse (% remaining at 30 min) With NADPH, with NADPH
[9] = Mouse (% remaining at 30 min) Without NADPH, without NADPH
[10] = Human (% remaining at 30 min) With NADPH, with NADPH
[11] = Human (% remaining at 30 min) Without NADPH, without NADPH

Row | SMILES | MIC [1] | remaining at 0.5 h, 1 µM [2, 8] | remaining at 0.5 h, 1 µM [2, 9] | metabolism in the absence of NADPH (in words) [4] | remaining at 0.5 h, 1 µM [5, 10] | remaining at 0.5 h, 1 µM [5, 11] | AUC(0-t) ([6]; iv, 2 mg/kg) | Cmax ([6]; iv, 2 mg/kg) | Tmax ([6]; iv, 2 mg/kg) | Vd ([6]; iv, 2 mg/kg) | clearance ([6]; iv, 2 mg/kg) | half-life ([6]; iv, 2 mg/kg) | bioavailability ([6]; 10 mg/kg) | AUC(0-t) ([6]; po, 10 mg/kg) | Cmax ([6]; po, 10 mg/kg) | Tmax ([6]; po, 10 mg/kg) | half-life ([6]; po, 10 mg/kg) | also measured
1 | N#Cc1cc(C(F)(F)F)cc2c(=O)nc(N3CCN(CC4CCCC4)CC3)sc12 [Compound 1c, 2-(4-(cyclopentylmethyl)piperazin-1-yl)-4-oxo-6-(trifluoromethyl)-4H-benzo[e][1,3]thiazine-8-carbonitrile] | 0.2 µM (≈ 0.0845 µg/mL) |  |  |  |  |  |  |  |  |  |  |  |  |  |  |  |  | 
2 | N#Cc1cc(C(F)(F)F)cc2c(=O)nc(N3CCN(CC4CCCCC4)CC3)sc12 [Compound 1d, 2-(4-(cyclohexylmethyl)piperazin-1-yl)-4-oxo-6-(trifluoromethyl)-4H-benzo[e][1,3]thiazine-8-carbonitrile] | 0.13 µM (≈ 0.0567 µg/mL) | 38.6% | 96.4% | neither macozinone nor 1d were metabolized | 26.3% | 102% | 445 ng·h/mL | 1340 ng/mL | 1.98 min | 11.3 L/kg | 71.2 mL/min/kg | 110 min | 7.8% | 174 ng·h/mL | 110 ng/mL | 15 min | 104 min | cytotoxicity (in words) [3]: no cytotoxicity; increase in the volume of distribution (V) relative to macozinone ([6]; i.v. dosing, mice): 2.0 fold; decrease of oral bioavailability relative to macozinone ([6]; mice): twofold; maximum plasma concentration ([6]; oral dosing, male ICR mice): 240 nM
3 | N#Cc1cc(C(F)(F)F)cc2c(=O)nc(N3CCN(CC4CCOC4)CC3)sc12 (centres unmarked) [Compound 1e, 4-Oxo-2-(4-((tetrahydrofuran-3-yl)methyl)piperazin-1-yl)-6-(trifluoromethyl)-4H-benzo[e][1,3]thiazine-8-carbonitrile] |  |  |  |  |  |  |  |  |  |  |  |  |  |  |  |  |  | loss of potency relative to cyclopentyl methyl 1c ([1]; Mtb H37Rv MIC): 10 fold
4 | N#Cc1cc(C(F)(F)F)cc2c(=O)nc(N3CCN(CC4COC4)CC3)sc12 [Compound 1f, 2-(4-(oxetan-3-ylmethyl)piperazin-1-yl)-4-oxo-6-(trifluoromethyl)-4H-benzo[e][1,3]thiazine-8-carbonitrile] |  |  |  |  |  |  |  |  |  |  |  |  |  |  |  |  |  | antimycobacterial activity (in words) ([1]; Mtb H37Rv): inactive
5 | O=c1nc(N2CCN(CC3CCCCC3)CC2)sc2c([N+](=O)[O-])cc(C(F)(F)F)cc12 [Macozinone, reference compound] |  | 50.7% | 102% | neither macozinone nor 1d were metabolized | 46.8% | 101% | 423 ng·h/mL | 1230 ng/mL | 1.98 min | 5.64 L/kg | 75.8 mL/min/kg | 51.6 min | 16.7% | 354 ng·h/mL | 251 ng/mL | 15 min | 101 min | half-life (metabolic stability) [7]: 34 to 43 min

Source: paper PMC7805566 (Medicinal Chemistry Research, 2021)
